Assay results published in ChEMBL document CHEMBL1687725, “Pharmacokinetics and safety of caspofungin in older infants and toddlers” (Antimicrob Agents Chemother, 2009).

Assays:
[1] = species on record: Homo sapiens; assay: Clearance in 3 to 24 months old infants/toddlers measured on day 1 post dose; details: in vivo
[2] = AUC (0 to 24 hrs) in 3-24 months old infants/toddlers at 50 mg/m'2, iv dosed once daily measured on day 4 post dose; assay type: ADME, organism-based; design: time < 24 hr, route intravenous; details: human, plasma
[3] = species on record: Homo sapiens; assay: (§1) Cmax in plasma of in 12 […] old infants/toddlers measured on day 4 post dose; assay type: ADME, organism-based; details: in vivo
[4] = as §1; assay type: ADME, organism-based; details: human, plasma
[5] = AUC (0 to 24 hrs) in 12 […] old infants/toddlers measured on day 4 post dose; assay type: ADME, organism-based; design: time < 24 hr; details: human, plasma
[6] = Cmax in plasma of in 17 years old infants/toddlers measured on day 4 post dose; assay type: ADME, organism-based; details: human
[7] = AUC (0 to 24 hrs) in 13 […] old infants/toddlers measured on day 4 post dose; assay type: ADME, organism-based; design: time < 24 hr; details: human, plasma
[8] = AUC (0 to 24 hrs) in infants/toddlers measured on day 1 post dose; details: human, plasma
[9] = species on record: Homo sapiens; assay: Clearance in 10 […] old infants/toddlers measured on day 1 post dose; assay type: ADME, organism-based; details: in vivo
[10] = Cmax in plasma in infants/toddlers measured on day 4 post dose; details: human
[11] = Cmax in plasma of 3-24 months old infants/toddlers at 50 mg/m'2, iv dosed once daily measured on day 1 post dose; assay type: ADME, organism-based; design: route intravenous; details: human
[12] = tested on: Homo sapiens; assay: Clearance in 3-24 months old infants/toddlers at 50 mg/m'2, iv dosed once daily measured on day 1 post dose; assay type: ADME, organism-based; details: in vivo
[13] = tested on: Homo sapiens; assay: Clearance in adult human at 70 mg, iv dosed once daily measured on day 1 post dose; assay type: ADME, organism-based; details: in vivo
[14] = Cmax in plasma of 2-11 years old children at 50 mg/m'2, iv dosed once daily measured on day 4 post dose; assay type: ADME, organism-based; design: route intravenous; details: human
[15] = Cmax in plasma of adult human at 50 mg, iv dosed once daily measured on day 1 post dose; assay type: ADME, organism-based; design: dose 50 mg, route intravenous
[16] = AUC (0 to 24 hrs) in 12-17 years old adolescents at 50 mg/m'2, iv dosed once daily measured on day 1 post dose; assay type: ADME, organism-based; design: time < 24 hr, route intravenous; details: human, plasma
[17] = Cmax in plasma of 12-17 years old adolescents at 50 mg/m'2, iv dosed once daily measured on day 4 post dose; assay type: ADME, organism-based; design: route intravenous; details: human
[18] = AUC (0 to 24 hrs) in adult human at 50 mg, iv dosed once daily measured on day 1 post dose; assay type: ADME, organism-based; design: time < 24 hr, dose 50 mg, route intravenous; details: plasma
[19] = species on record: Homo sapiens; assay: Clearance in 17 […] old infants/toddlers measured on day 1 post dose; assay type: ADME, organism-based; details: in vivo
[20] = species on record: Homo sapiens; assay: Clearance in 12 […] old infants/toddlers measured on day 1 post dose; assay type: ADME, organism-based; details: in vivo
[21] = Cmax in plasma of 3-24 months old infants/toddlers at 50 mg/m'2, iv dosed once daily measured on day 4 post dose; assay type: ADME, organism-based; design: route intravenous; details: human
[22] = AUC (0 to 24 hrs) in 2-11 years old children at 50 mg/m'2, iv dosed once daily measured on day 1 post dose; assay type: ADME, organism-based; design: time < 24 hr, route intravenous; details: human, plasma
[23] = tested on: Homo sapiens; assay: Clearance in 2-11 years old children at 50 mg/m'2, iv dosed once daily measured on day 1 post dose; assay type: ADME, organism-based; details: in vivo
[24] = AUC (0 to 24 hrs) in 17 […] old infants/toddlers measured on day 4 post dose; assay type: ADME, organism-based; design: time < 24 hr; details: human, plasma
[25] = AUC (0 to 24 hrs) in adult human at 70 mg, iv dosed once daily measured on day 1 post dose; assay type: ADME, organism-based; design: dose 70 mg, time < 24 hr, route intravenous; details: plasma
[26] = AUC (0 to 24 hrs) in adult human at 70 mg, iv dosed once daily measured on day 3 to 14 post dose; assay type: ADME, organism-based; design: dose 70 mg, time < 24 hr, route intravenous; details: plasma
[27] = Cmax in plasma of in […] infants/toddlers measured on day 1 post dose; assay type: ADME, organism-based; details: human
[28] = AUC (0 to 24 hrs) in 20 […] old infants/toddlers measured on day 4 post dose; assay type: ADME, organism-based; design: time < 24 hr; details: human, plasma
[29] = AUC (0 to 24 hrs) in 2-11 years old children at 50 mg/m'2, iv dosed once daily measured on day 4 post dose; assay type: ADME, organism-based; design: time < 24 hr, route intravenous; details: human, plasma
[30] = AUC (0 to 24 hrs) in infants/toddlers measured on day 4 post dose; details: human, plasma
[31] = tested on: Homo sapiens; assay: Clearance in adult human at 50 mg, iv dosed once daily measured on day 1 post dose; assay type: ADME, organism-based; details: in vivo
[32] = Cmax in plasma of adult human at 70 mg, iv dosed once daily measured on day 1 post dose; assay type: ADME, organism-based; design: dose 70 mg, route intravenous
[33] = Cmax in plasma of in 10 years old infants/toddlers measured on day 4 post dose; assay type: ADME, organism-based; details: human
[34] = Cmax in plasma of in 10 […] old infants/toddlers measured on day 1 post dose; assay type: ADME, organism-based; details: human
[35] = AUC (0 to 24 hrs) in 17 […] old infants/toddlers measured on day 1 post dose; assay type: ADME, organism-based; design: time < 24 hr; details: human, plasma
[36] = AUC (0 to 24 hrs) in adult human at 50 mg, iv dosed once daily measured on day 3 to 14 post dose; assay type: ADME, organism-based; design: dose 50 mg, time < 24 hr, route intravenous; details: plasma
[37] = tested on: Homo sapiens; assay: Cmin in plasma of 2-11 years old children at 50 mg/m'2, iv dosed once daily measured on day 1 post dose; assay type: ADME, organism-based; details: in vivo
[38] = Cmax in plasma of in 3 to 24 months old infants/toddlers measured on day 4 post dose; details: human
[39] = tested on: Homo sapiens; assay: Clearance in 12-17 years old adolescents at 50 mg/m'2, iv dosed once daily measured on day 1 post dose; assay type: ADME, organism-based; details: in vivo
[40] = AUC (0 to 24 hrs) in 20 […] old infants/toddlers measured on day 1 post dose; assay type: ADME, organism-based; design: time < 24 hr; details: human, plasma
[41] = Cmax in plasma of adult human at 50 mg, iv dosed once daily measured on day 3 to 14 post dose; assay type: ADME, organism-based; design: dose 50 mg, route intravenous
[42] = Cmax in plasma of 12-17 years old adolescents at 50 mg/m'2, iv dosed once daily measured on day 1 post dose; assay type: ADME, organism-based; design: route intravenous; details: human
[43] = AUC (0 to 24 hrs) in 10 […] old infants/toddlers measured on day 1 post dose; assay type: ADME, organism-based; design: time < 24 hr; details: human, plasma
[44] = Cmax in plasma of in 13 […] old infants/toddlers measured on day 1 post dose; assay type: ADME, organism-based; details: human
[45] = Cmax in plasma of in 17 […] old infants/toddlers measured on day 1 post dose; assay type: ADME, organism-based; details: human
[46] = Cmax in plasma in infants/toddlers measured on day 1 post dose; details: human
[47] = Cmax in plasma of in 12 […] old infants/toddlers measured on day 1 post dose; assay type: ADME, organism-based; details: human
[48] = Cmax in plasma of in 20 […] old infants/toddlers measured on day 4 post dose; assay type: ADME, organism-based; details: human
In short: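 Infants/toddlers (10 to 24 months) with fever and neutropenia received caspofungin 50 mg/m2 once daily as a 1-h infusion. C1 is the observed plasma concentration at the end of the first (day 1) or fourth (day 4) infusion, sampled from 20 min before to 30 min after the end of infusion. Caspofungin was measured by HPLC with fluorescence detection.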

[49] = Cmax in plasma of 2-11 years old children at 50 mg/m'2, iv dosed once daily measured on day 1 post dose; assay type: ADME, organism-based; design: route intravenous; details: human
[50] = AUC (0 to 24 hrs) in 12 […] old infants/toddlers measured on day 1 post dose; assay type: ADME, organism-based; design: time < 24 hr; details: human, plasma
[51] = AUC (0 to 24 hrs) in 3-24 months old infants/toddlers at 50 mg/m'2, iv dosed once daily measured on day 1 post dose; assay type: ADME, organism-based; design: time < 24 hr, route intravenous; details: human, plasma
[52] = AUC (0 to 24 hrs) in 12-17 years old adolescents at 50 mg/m'2, iv dosed once daily measured on day 4 post dose; assay type: ADME, organism-based; design: time < 24 hr, route intravenous; details: human, plasma
[53] = AUC (0 to 24 hrs) in 10 […] old infants/toddlers measured on day 4 post dose; assay type: ADME, organism-based; design: time < 24 hr; details: human, plasma
[54] = Cmax in plasma of adult human at 70 mg, iv dosed once daily measured on day 3 to 14 post dose; assay type: ADME, organism-based; design: dose 70 mg, route intravenous
[55] = species on record: Homo sapiens; assay: Clearance in infants/toddlers measured on day 1 post dose; details: in vivo

Structure (SMILES): CC[C@H](C)C[C@H](C)CCCCCCCCC(=O)N[C@H]1C[C@@H](O)[C@@H](NCCN)NC(=O)[C@@H]2[C@@H](O)CCN2C(=O)[C@H]([C@H](O)CCN)NC(=O)[C@H]([C@H](O)[C@@H](O)c2ccc(O)cc2)NC(=O)[C@@H]2C[C@@H](O)CN2C(=O)[C@H]([C@@H](C)O)NC1=O [CASPOFUNGIN]
- CL [1]: 5.98 ml/min/m2
- AUC at 24 h [2]: 130 µg·h/mL
- Cmax [3]: 17960 ng/mL
- Cmax [4]: 15900 ng/mL
- AUC at 24 h [5]: 122 µg·h/mL
- Cmax [6]: 16400 ng/mL
- AUC at 24 h [7]: 121 µg·h/mL
- AUC(0-t) at 24 h [8]: 120 µg·h/mL
- CL [9]: 4.37 ml/min/m2
- Cmax [10]: 21300 ng/mL
- Cmax [11]: 17500 ng/mL
- CL [12]: 6.05 ml/min/m2
- CL [13]: 5.2 ml/min/m2
- Cmax [14]: 15600 ng/mL
- Cmax [15]: 7670 ng/mL
- AUC(0-t) at 24 h [16]: 77.6 µg·h/mL
- Cmax [17]: 12900 ng/mL
- AUC(0-t) at 24 h [18]: 70.6 µg·h/mL
- CL [19]: 4.94 ml/min/m2
- CL [20]: 6.44 ml/min/m2
- Cmax [21]: 17200 ng/mL
- AUC(0-t) at 24 h [22]: 96.4 µg·h/mL
- CL [23]: 7.78 ml/min/m2
- AUC at 24 h [24]: 135 µg·h/mL
- AUC(0-t) at 24 h [25]: 97.1 µg·h/mL
- AUC at 24 h [26]: 154 µg·h/mL
- Cmax [27]: 13000 ng/mL
- AUC at 24 h [28]: 122 µg·h/mL
- AUC at 24 h [29]: 115 µg·h/mL
- AUC at 24 h [30]: 171 µg·h/mL
- CL [31]: 6.07 ml/min/m2
- Cmax [32]: 10000 ng/mL
- Cmax [33]: 15200 ng/mL
- Cmax [34]: 14500 ng/mL
- AUC(0-t) at 24 h [35]: 102 µg·h/mL
- AUC at 24 h [36]: 103 µg·h/mL
- Cmin [37]: 1090 ng/mL
- Cmax [38]: 16900 ng/mL
- CL [39]: 6.3 ml/min/m2
- AUC(0-t) at 24 h [40]: 97.4 µg·h/mL
- Cmax [41]: 9390 ng/mL
- Cmax [42]: 8950 ng/mL
- AUC(0-t) at 24 h [43]: 160 µg·h/mL
- Cmax [44]: 15800 ng/mL
- Cmax [45]: 13900 ng/mL
- Cmax [46]: 21500 ng/mL
- Cmax [47]: 17500 ng/mL
- Cmax [48]: 12100 ng/mL
- Cmax [49]: 14000 ng/mL
- AUC(0-t) at 24 h [50]: 109 µg·h/mL
- AUC(0-t) at 24 h [51]: 120 µg·h/mL
- AUC at 24 h [52]: 117 µg·h/mL
- AUC at 24 h [53]: 114 µg·h/mL
- Cmax [54]: 13300 ng/mL
- CL [55]: 6.82 ml/min/m2
